Compound activity: PubChem, Sanford-Burnham Center for Chemical Genomics
DNMT1 inh: DNMT1 (human) enzyme inhibition | 360,000 tested, 0.83% active | inhibition (reported as % activation of signal), % at 10 µM | AID 588458 | P26358 | DNMT1 molecular beacon, Hinp1I cleavage, fluorescence; in the data active = inhibition above about 50%
Scp-1 inhibitor: inhibitors of human Scp-1 phosphatase; 340,000 tested, 0.88% active; Recombinant Scp1, phosphopeptide, malachite green phosphate absorbance; AID 493091; Q9GZU7; inhibition, % at 20 µM;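 active = inhibition above about 50% at 20 µM, limit read from the data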;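 also: plate controls were DMSO wells with enzyme for no effect and wells lacking enzyme for full effect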
Target sequence (Q9GZU7 76-261 limits assumed): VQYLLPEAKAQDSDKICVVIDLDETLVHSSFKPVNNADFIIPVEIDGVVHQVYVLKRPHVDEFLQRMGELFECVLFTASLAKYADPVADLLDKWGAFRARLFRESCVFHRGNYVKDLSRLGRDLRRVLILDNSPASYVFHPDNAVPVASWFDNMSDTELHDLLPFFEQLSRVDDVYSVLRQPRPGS
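assay system = SCP-1 phosphatase catalytic domain, residues 76-261 | buffer or medium = 50 mM Tris acetate pH 5.5, 0.005% Tween-20, 10 mM MgCl2 | incubation = enzyme reaction 45 min at room temperature, colour 5 min, stabilisation 30 min | signal = Phosphate-binding colour reagent, absorbance read at 630 nm | measure = % inhibition at 20 µM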
STEP inh: blocks human striatal-enriched tyrosine phosphatase; recombinant STEP, OMFP fluorogenic substrate, fluorescence; inhibition, % at 20 µM; P54829; 360,000 tested, 0.25% active;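 active = inhibition at 20 µM, scaled per plate between control wells, above about 37%, limit read from the data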;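 also: 0% = DMSO with enzyme and substrate and 100% = substrate only without enzyme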
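Test system: STEP tyrosine phosphatase / Reagent: OMFP at 25 µM / Doses: 20 µM, 1% DMSO / Read-out: percent inhibition scaled to no-enzyme and uninhibited-enzyme controls, plate-pattern corrected / Detection: FITC-channel fluorescence of OMFP product / Medium: Bis-Tris buffer pH 6.0, 2.5 mM DTT, 0.005% Tween 20 / Schedule: 20 min at room temperature, dark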
SUMO1 PPI mod: modulators of human SUMO1-mediated protein-protein interactions. inhibition, % at 20 µM. SUMO1 binding to a labelled peptide, TR-FRET, 1 h. 360,000 tested, 0.33% active. P63165. AID 602429; in the data active = inhibition above about 37%
Target sequence (P63165 whole entry, looked up): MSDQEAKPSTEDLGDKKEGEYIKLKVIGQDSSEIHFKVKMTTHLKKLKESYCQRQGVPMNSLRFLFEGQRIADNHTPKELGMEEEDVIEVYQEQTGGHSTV
LMPTP block: blocks human LMPTP phosphatase. P24666. recombinant LMPTP-A, OMFP fluorogenic substrate, fluorescence intensity. inhibition, % at 20 µM. 360,000 tested, 0.22% active. AID 651560;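 active = compounds that cut the enzyme signal by at least half of the control window in the single-dose screen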;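 also: plate controls were DMSO wells with enzyme plus substrate for no effect and substrate without enzyme for full effect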
Target sequence (P24666 whole entry, looked up): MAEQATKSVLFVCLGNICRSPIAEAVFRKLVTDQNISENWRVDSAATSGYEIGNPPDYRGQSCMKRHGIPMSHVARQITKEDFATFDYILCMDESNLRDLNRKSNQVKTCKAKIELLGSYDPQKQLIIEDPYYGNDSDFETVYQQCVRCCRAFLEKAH
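Buffer or medium: Bis-Tris pH 6.0, DTT, detergent; Assay system: LMPTP-A enzyme; Quantity: 0.625 nM enzyme; Detection: endpoint fluorescence intensity; Times: 50 min dark incubation at room temperature; Controls: substrate-only low control, DMSO enzyme-plus-substrate high control; Doses: single 20 µM dose; Read-out: percent inhibition versus substrate-only and uninhibited controls; Reagent: 400 µM OMFP.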
The depositor's hits bear a star; nt = no result given; + = active, no number. This is a sample that favours compounds with a hit; in the whole collection about 1.7% have one here.

SMILES | DNMT1 inh | Scp-1 inhibitor | STEP inh | SUMO1 PPI mod | LMPTP block
CC(C)S(=O)(=O)c1csc(C(=O)Nc2ccc(F)cc2)c1N | 1 | 92* | -2 | 3 | -2
Cc1c(C(=O)NCc2ccccc2C(F)(F)F)sc(=O)n1Cc1ccc(S(=O)(=O)N(C)C)cc1 | -5 | nt | -3 | 2 | 1
CCCc1c(C(=O)N/N=C/c2cccs2)nnn1-c1nonc1N | 20 | 30 | 1 | 9 | 7
Cc1cccc(NC(=O)CSc2nc(N)c(NC(=O)c3ccccc3F)c(=O)[nH]2)c1 | 1 | -2 | -1 | 11 | 0
CC(C)C(NC(=O)c1ccc(Cl)cc1)C(=O)NCC1CCCO1 (stereo unspecified) | 0 | -10 | 2 | 4 | 0
COc1ccccc1N1CCN(C(=O)c2ccc3[nH]c4c(c3c2)CCCC4)CC1 | -2 | 8 | 2 | -3 | 0
CCn1c(SCC(=O)Nc2ccc3c(c2)c2ccccc2n3CC)nnc1-c1ccco1 | 96* | 74* | 0 | 26 | 15
O=S(=O)(c1ccc(F)c(Cl)c1)N1CCN(C/C=C/c2ccccc2)CC1 | 1 | -2 | 3 | 41* | 2
Cc1c(/C=N/Nc2ccc([N+](=O)[O-])cn2)c2ccccc2n1Cc1ccccc1 | 51* | -11 | 4 | -15 | 8
CC(C)c1ccc(S(=O)(=O)/N=C2/C=C(Sc3ncn[nH]3)C(=O)c3ccccc32)cc1 | 32 | 2 | 15 | 92* | 9
CCOC(=O)/C(C)=C1\NC(C)(C)Cc2ccccc21 | 1 | 101* | 2 | 1 | -1
O=C1C2C3C=CC(C2C(=O)N1c1nccs1)C1C(=O)N(c2nccs2)C(=O)C31 (stereo unspecified) | 3 | 5 | 1 | 3 | -2
COc1cccc(C(=O)Nc2cccc(C(=O)NC3=NN(c4c(Cl)cc(Cl)cc4Cl)C(=O)C3)c2)c1 | 7 | 5 | 2 | 44* | 2
OC(c1ccc(Cl)c(F)c1)c1ncc(-c2ccc(F)cc2)[nH]1 (stereo unspecified) | 1 | nt | -1 | -4 | 1
CN(C(=O)COC(=O)c1ccccc1NCc1ccco1)c1c(N)n(Cc2ccccc2)c(=O)[nH]c1=O | -3 | 1 | 1 | 5 | 0
COc1ccc(NC(=O)C(CC(=O)O)Cc2ccc(C)cc2)cc1 (stereo unspecified) | -7 | -1 | -3 | 3 | -3
C=CCn1c2ccccc2c(=O)c2cc(C#Cc3cc(OC)cc(OC)c3)ccc21 | -2 | 52* | 0 | -90 | 6
O=C(Nc1ccc(Cl)cc1)Nc1nnc(-c2ccncc2)s1 | -16 | 3 | 10 | 9 | 60*
O=C(O)CCCCCNC(=O)/C=C/c1ccco1 | 4 | 15 | 0 | -5 | 1
N#Cc1c(-c2ccc(Cl)cc2)cc(-c2cccs2)nc1SCC(=O)O | 9 | 90* | 98* | 2 | 92*
Cc1ccsc1C=Nc1ccc(O)cc1 | 89* | -7 | 23 | 68* | 33
CCOC(=O)CNS(=O)(=O)c1cc(-c2nn(C)c(=O)c3ccccc23)ccc1C | 21 | 62* | 16 | 0 | 6
CCN1CCN(Cc2ccc(NC(=O)c3ccc(C)c(/C=C/c4cnc(Nc5cc(N6CCNCC6)nc(C)n5)cn4)c3)cc2C(F)(F)F)CC1 | -38 | -3 | -9 | 87* | 1
CCOc1ccc(CN(C)C(=O)CNC(=O)c2ccc(Br)o2)cc1OC | 0 | -3 | 0 | 3 | -1
Oc1ccc(/C=N/Nc2ccnc3cc(Cl)ccc23)cc1O | 4 | -7 | 2 | 55* | 48
SMILES | DNMT1 inh | Scp-1 inhibitor | STEP inh | SUMO1 PPI mod | LMPTP block
COc1ccccc1NC(=O)Cn1cncc1-c1ccc([N+](=O)[O-])cc1 | -11 | 0 | -1 | -22 | 0
c1ccc(-c2nc(NCCCn3ccnc3)c3ccccc3n2)cc1 | 1 | 14 | 1 | 6 | 57*
CN1CCC[C@H]1CCNc1ccc2c(=O)c3ccccc3n(C)c2c1 | 40 | 0 | 9 | 82* | 46
O=C(Nc1cccc([N+](=O)[O-])c1)c1cc2ccccc2cc1O | 2 | 89* | 5 | 33 | 4
COc1ccc(-c2nn(-c3ccccc3)cc2C2CC(c3cccs3)=NN2C(=O)CCC(=O)O)cc1 (stereo unspecified) | -2 | -16 | 4 | -16 | -1
COc1ccccc1NC(=O)CN1C(=O)COc2ccc(C)cc21 | -6 | -10 | 2 | 1 | 0
Cc1cc(O)c(S(=O)(=O)c2ccccc2)c(C)c1NS(=O)(=O)c1ccccc1 | 0 | -3 | 0 | 8 | -1
Oc1c(CN2CCOCC2)cc(CN2CCOCC2)c(O)c1O | 58* | 12 | 4 | -10 | 6
O=C(O)c1ccc(-c2ccc(/C=N/Nc3ccc([N+](=O)[O-])cc3)o2)cc1 | -1 | 85* | -23 | -28 | 14
COc1ccc(NC(=O)CNc2cc(C)ccc2C)cc1S(=O)(=O)N1CCOCC1 | -4 | -6 | -2 | 1 | -1
CCn1cc(C(=O)O)c(=O)c2cc(F)c(N3CCN(C(=S)NC(=O)c4cc(OC)cc(OC)c4)CC3)cc21 | 3 | 7 | 5 | 12 | 63*
Cc1ccn2cc(-c3ccc4c(c3)NC(=O)CO4)nc2c1 | 1 | -1 | 3 | 54* | 16
Cc1ccccc1Oc1ncnc2oc(-c3ccccc3)cc12 | -1 | -6 | 2 | -1 | 1
COC1=CC(=O)c2c(ccc3ncnc(N)c23)C1=O | 103* | -8 | 7 | 72* | 9
C[C@@H](OC(=O)c1[nH]cnc1C(=O)NCc1ccc(CNC(=O)OC(C)(C)C)cc1)c1ccccc1 | -7 | 2 | -2 | -3 | 0
Cc1oc2c(c1C(=O)c1ccccc1)C(=O)C(=O)c1ccccc1-2 | 93* | -5 | 14 | 37* | 6
COc1ccc(Nc2ccnc3ccccc23)cc1 | 0 | -1 | 1 | -14 | 56*
CCN1C(=O)[C@H]2[C@@H](c3ccc(C(F)(F)F)cc3)N[C@]3(CCCN(Cc4ccc(F)cc4)C3=O)[C@H]2C1=O | 7 | nt | 3 | 0 | -1
CC(C)C[C@@H](CNCC(=O)[C@H](CC(=O)O)NC(=O)c1[nH]cnc1C(=O)N[C@H](CN)CC(C)C)NC(=O)c1nc[nH]c1C(=O)N[C@@H](Cc1ccccc1)C(=O)O | 7 | -2 | -1 | 48* | -2
O=c1c2c3nc4ccccc4nc3n(/N=C/c3ccco3)c2ncn1CCC1=CCCCC1 | 3 | 88* | -5 | -5 | -1
CCOc1ccccc1/C=C\c1nc(O)c([N+](=O)[O-])c(=O)[nH]1 | 2 | -10 | 1 | -17 | 0
NC(=O)c1cc(-c2ccccc2)nc(N2CCOCC2)n1 | 5 | -5 | -2 | 3 | 0
Cc1ccc(C)c(N2CCN(C(=O)Cn3c(=O)oc4cc(S(=O)(=O)N5CCCC5)ccc43)CC2)c1 | -6 | 1 | 0 | 2 | 1
CCCCNc1ccc2c3c(cccc13)C(=O)N(CCCC)C2=O | 61* | -18 | -305 | -74 | -4
